The inhibition is the share of the control response that was lost under treatment. By IC50 is commonly meant the point on the concentration scale where inhibition reaches its midpoint.

Results on 4 compounds are retold here after ChEMBL document CHEMBL1153264, “(1,2,3-Triazol-4-yl)benzenamines: synthesis and activity against VEGF receptors 1 and 2” (Bioorg Med Chem Lett, 2009).

The target in assay [1] is T1, Aurora kinase A (Homo sapiens) (UniProt O14965).
T1 sequence (whole entry): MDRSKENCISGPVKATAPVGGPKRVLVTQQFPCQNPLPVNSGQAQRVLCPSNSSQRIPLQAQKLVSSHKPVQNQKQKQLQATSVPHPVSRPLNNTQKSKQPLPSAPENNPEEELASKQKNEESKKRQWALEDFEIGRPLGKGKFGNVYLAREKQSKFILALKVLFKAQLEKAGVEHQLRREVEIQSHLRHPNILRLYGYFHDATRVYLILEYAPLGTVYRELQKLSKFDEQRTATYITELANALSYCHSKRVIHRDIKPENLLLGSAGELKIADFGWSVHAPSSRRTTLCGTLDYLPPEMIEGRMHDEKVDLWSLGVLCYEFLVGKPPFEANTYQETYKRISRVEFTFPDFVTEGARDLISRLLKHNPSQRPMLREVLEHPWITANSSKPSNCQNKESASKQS
Kind of assay: Inhibition of Aurora A at 10 uM.

Assay [2] has as its target Cyclin-dependent kinase 1 (Homo sapiens) (UniProt P06493). Kind of assay: Inhibition of Cdk1 at 10 uM.
For assay [3], the target named is Serine/threonine-protein kinase PLK1 (Homo sapiens) (UniProt P53350). Kind of assay: Inhibition of Plk1 at 10 uM.
Assay [4] has as its target Macrophage-stimulating protein receptor (Homo sapiens) (UniProt Q04912). Kind of assay: Inhibition of Ron at 10 uM.
The target in assay [5] is Proto-oncogene tyrosine-protein kinase Src (Homo sapiens) (UniProt P12931). Description: Inhibition of Src at 10 uM.
Assay [6] has as its target T2, Vascular endothelial growth factor receptor 2 (Homo sapiens, UniProt P35968). Description: Inhibition of VEGF-induced phosphorylation of VEGFR2 by cell-based ELISA.
Assay [7] addresses Hepatocyte growth factor receptor (Homo sapiens) (UniProt P08581). Kind of assay: Inhibition of c-Met at 10 uM.
Assay [8] deals with Epidermal growth factor receptor (Homo sapiens) (UniProt P00533). Description: Inhibition of EGFR at 10 uM.
Sequence of Epidermal growth factor receptor (Homo sapiens) (P00533 whole entry): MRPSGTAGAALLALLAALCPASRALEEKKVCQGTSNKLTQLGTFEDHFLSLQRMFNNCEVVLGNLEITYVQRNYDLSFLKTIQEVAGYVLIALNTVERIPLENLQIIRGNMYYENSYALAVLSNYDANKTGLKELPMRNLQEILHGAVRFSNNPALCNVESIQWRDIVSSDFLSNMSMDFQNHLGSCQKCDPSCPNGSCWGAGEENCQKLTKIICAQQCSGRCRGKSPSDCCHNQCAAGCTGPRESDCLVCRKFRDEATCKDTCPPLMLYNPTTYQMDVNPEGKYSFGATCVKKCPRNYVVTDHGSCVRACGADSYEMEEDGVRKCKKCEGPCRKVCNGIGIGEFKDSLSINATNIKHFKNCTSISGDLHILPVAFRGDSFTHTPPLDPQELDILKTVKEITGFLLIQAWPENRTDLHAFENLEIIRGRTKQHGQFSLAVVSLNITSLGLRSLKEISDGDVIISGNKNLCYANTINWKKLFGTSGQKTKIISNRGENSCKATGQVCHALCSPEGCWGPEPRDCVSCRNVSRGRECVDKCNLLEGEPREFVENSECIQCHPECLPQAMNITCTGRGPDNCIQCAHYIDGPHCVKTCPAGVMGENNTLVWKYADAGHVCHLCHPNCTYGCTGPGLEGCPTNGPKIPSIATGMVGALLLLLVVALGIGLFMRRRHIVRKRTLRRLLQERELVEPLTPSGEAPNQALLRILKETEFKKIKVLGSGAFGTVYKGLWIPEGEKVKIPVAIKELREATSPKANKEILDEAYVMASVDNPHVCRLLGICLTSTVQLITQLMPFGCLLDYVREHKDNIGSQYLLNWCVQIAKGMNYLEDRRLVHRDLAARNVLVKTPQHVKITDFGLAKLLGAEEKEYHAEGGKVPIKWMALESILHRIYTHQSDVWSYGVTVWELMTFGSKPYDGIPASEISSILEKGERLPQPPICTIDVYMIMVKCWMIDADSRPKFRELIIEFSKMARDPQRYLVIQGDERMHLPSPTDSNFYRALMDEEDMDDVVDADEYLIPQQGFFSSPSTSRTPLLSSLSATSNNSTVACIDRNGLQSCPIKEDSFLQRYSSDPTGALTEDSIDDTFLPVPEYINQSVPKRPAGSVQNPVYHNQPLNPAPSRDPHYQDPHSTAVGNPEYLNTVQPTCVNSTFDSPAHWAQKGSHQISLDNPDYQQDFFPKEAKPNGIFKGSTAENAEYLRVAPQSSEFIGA
Assay [9] has as its target Cyclin-dependent kinase 2 (Homo sapiens) (UniProt P24941). Kind of assay: Inhibition of Cdk2 at 10 uM.
Assay [10] deals with Receptor tyrosine-protein kinase erbB-2 (Homo sapiens) (UniProt P04626). Description: Inhibition of ErbB2 at 10 uM.
In assay [11] the target is Vascular endothelial growth factor receptor 1 (Homo sapiens, UniProt P17948). Description: Inhibition of VEGFR1 by HTRF assay. For orientation: Time-resolved FRET reads energy transfer from a long-lived donor to a nearby acceptor.
Assay [12] has as its target Insulin-like growth factor 1 receptor (Homo sapiens) (UniProt P08069). Kind of assay: Inhibition of IGF1R at 10 uM.
The target in assay [13] is Insulin receptor (Homo sapiens) (UniProt P06213). Description: Inhibition of IR at 10 uM.
In assay [14] the target is T2, Vascular endothelial growth factor receptor 2. Description: Inhibition of VEGFR2 by HTRF assay in presence of 2 uM ATP. An outline of the steps:
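HTRF kinase assay with KDR enzyme (3–4 ng) and biotinylated pGAT substrate. ATP added to start, 45 min at RT. Stopped with EDTA/KF buffer plus Eu-cryptate anti-phosphotyrosine antibody, 2 h RT, then HTRF read. IC50 from 10-point log concentration curves, mean of at least two duplicate runs.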

A short description of assay [15]: Inhibition of PKA at 10 uM.
The target in assay [16] is Bcr/Abl fusion protein (Homo sapiens) (UniProt P00519+P11274). Kind of assay: Inhibition of Bcr-Abl at 10 uM. Type of assay: protein assay.
Sequence of Bcr/Abl fusion protein (Homo sapiens) (P00519 whole entry, looked up, the tested form may be a part): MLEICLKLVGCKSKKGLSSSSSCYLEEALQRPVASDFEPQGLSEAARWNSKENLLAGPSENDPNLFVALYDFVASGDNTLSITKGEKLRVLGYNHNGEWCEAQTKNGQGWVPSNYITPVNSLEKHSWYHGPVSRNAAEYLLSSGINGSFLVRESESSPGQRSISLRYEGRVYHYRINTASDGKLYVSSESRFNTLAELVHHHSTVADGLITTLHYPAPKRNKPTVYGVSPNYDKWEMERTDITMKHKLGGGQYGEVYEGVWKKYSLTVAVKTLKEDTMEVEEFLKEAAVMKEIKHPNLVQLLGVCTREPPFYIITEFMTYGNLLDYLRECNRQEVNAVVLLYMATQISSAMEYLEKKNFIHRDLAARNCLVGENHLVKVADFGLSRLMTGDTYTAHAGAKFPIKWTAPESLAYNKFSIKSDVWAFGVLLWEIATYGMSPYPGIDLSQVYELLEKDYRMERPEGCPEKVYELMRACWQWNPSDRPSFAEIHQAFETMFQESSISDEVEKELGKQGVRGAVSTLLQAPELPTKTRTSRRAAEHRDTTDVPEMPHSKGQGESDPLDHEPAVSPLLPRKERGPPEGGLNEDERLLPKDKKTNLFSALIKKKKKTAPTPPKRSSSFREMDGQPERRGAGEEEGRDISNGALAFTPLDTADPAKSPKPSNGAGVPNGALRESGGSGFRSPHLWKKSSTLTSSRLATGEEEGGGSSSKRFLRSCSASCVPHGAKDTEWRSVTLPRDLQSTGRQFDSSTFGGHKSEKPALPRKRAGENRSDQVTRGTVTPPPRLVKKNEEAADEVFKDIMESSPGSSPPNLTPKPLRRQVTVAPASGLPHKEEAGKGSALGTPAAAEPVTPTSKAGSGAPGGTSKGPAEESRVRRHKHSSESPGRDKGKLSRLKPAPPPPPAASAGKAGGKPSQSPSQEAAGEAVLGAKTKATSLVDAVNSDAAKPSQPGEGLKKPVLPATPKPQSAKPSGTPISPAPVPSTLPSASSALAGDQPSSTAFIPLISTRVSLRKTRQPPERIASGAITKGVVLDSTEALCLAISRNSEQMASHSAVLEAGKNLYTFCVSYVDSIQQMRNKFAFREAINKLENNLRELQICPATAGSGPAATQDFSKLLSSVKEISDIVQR
Sequence of Bcr/Abl fusion protein (Homo sapiens) (P11274 whole entry, looked up, the tested form may be a part): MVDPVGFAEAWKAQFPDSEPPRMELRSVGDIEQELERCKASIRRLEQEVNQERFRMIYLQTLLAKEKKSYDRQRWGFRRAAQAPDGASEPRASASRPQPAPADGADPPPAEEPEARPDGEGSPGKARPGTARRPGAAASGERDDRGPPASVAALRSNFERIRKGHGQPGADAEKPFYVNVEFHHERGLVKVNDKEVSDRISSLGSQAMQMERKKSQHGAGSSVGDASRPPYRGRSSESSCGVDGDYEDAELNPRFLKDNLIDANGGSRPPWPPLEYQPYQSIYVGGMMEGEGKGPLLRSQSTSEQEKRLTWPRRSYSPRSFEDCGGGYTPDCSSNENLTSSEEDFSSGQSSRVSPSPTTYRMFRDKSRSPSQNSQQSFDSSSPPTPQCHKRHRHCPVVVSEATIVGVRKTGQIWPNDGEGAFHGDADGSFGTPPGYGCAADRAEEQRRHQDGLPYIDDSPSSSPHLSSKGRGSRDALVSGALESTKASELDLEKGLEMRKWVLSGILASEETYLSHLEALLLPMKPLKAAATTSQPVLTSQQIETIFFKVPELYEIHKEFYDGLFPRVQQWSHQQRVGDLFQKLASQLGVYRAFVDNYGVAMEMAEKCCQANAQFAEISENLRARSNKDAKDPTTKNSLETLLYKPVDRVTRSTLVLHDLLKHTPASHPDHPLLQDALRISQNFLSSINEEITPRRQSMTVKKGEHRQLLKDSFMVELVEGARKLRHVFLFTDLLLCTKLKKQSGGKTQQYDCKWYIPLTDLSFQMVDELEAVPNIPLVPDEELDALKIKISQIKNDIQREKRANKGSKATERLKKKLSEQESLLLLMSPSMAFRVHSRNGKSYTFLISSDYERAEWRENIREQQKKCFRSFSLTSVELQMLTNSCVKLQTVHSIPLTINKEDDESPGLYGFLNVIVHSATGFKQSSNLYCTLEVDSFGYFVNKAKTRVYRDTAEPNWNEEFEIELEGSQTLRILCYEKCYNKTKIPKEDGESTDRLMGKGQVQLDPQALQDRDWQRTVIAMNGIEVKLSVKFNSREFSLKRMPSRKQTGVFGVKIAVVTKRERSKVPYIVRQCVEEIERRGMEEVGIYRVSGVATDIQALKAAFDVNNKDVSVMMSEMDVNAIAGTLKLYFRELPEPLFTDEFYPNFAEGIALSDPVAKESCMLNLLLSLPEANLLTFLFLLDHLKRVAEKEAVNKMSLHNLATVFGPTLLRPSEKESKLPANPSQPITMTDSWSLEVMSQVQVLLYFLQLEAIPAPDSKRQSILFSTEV
In assay [17] the target is Glycogen synthase kinase-3 beta (Homo sapiens) (UniProt P49841). Kind of assay: Inhibition of GSK3-beta at 10 uM.
Sequence of Glycogen synthase kinase-3 beta (Homo sapiens) (P49841 whole entry, looked up): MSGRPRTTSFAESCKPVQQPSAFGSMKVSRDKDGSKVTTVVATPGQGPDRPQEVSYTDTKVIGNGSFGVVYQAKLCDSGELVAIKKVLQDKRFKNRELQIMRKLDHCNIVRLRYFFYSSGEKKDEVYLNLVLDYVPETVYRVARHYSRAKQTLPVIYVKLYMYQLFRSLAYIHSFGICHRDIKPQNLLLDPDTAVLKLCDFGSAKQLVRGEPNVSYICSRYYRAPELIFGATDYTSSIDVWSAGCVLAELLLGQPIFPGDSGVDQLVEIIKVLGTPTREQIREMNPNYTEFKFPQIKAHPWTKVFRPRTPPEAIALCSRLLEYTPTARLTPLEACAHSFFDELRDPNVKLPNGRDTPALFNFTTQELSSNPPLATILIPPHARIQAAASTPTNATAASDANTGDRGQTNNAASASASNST
Assay [18] has as its target Aurora kinase B (Homo sapiens) (UniProt Q96GD4). Kind of assay: Inhibition of Aurora B at 10 uM.
Assay [19] concerns the target Receptor-type tyrosine-protein kinase FLT3 (Homo sapiens) (UniProt P36888). Kind of assay: Inhibition of Flt3 at 10 uM.
Assay [20] has as its target Fibroblast growth factor receptor 1 (Homo sapiens) (UniProt P11362). Description: Inhibition of FGFR1 at 10 uM.
A short description of assay [21]: Inhibition of Bcr-Abl T315 mutant at 10 uM.

Sequence of Aurora kinase B (Homo sapiens) (Q96GD4 whole entry): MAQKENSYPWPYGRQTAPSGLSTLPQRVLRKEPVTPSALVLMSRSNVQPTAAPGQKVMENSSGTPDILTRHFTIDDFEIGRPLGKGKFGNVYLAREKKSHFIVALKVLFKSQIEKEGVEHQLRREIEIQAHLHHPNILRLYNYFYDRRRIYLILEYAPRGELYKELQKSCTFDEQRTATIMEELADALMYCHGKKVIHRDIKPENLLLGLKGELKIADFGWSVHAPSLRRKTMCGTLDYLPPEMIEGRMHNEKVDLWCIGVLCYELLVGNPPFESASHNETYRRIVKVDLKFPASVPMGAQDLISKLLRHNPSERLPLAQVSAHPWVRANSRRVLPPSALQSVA
Sequence of Cyclin-dependent kinase 1 (Homo sapiens) (P06493 whole entry, looked up): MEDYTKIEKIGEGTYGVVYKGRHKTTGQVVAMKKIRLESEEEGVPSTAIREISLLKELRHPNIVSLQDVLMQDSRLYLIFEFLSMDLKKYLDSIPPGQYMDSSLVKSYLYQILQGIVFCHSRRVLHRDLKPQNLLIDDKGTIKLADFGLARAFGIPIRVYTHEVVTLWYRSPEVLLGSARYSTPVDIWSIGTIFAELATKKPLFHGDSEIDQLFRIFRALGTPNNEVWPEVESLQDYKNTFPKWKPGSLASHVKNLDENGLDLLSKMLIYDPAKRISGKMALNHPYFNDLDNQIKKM

On to `Cc1ccc(-n2cc(-c3ccccc3NCc3ccncc3)nn2)cc1C(F)(F)F`, for which the inhibition in assay [1], in assay [2], in assay [3], in [4], in assay [5] and in assay [7] was less than 30% each time. In addition, the inhibition in [8], in assay [9], in assay [10], in assay [12], in assay [13] and in assay [15] was less than 30% throughout. The inhibition in [16], in assay [17], in assay [18], in [19], in assay [20] and in assay [21] was less than 30% throughout. Also, the values for the IC50 in assay [6], in assay [11] and in assay [14] were 180 nM, 110 nM and 140 nM, respectively.
For `Clc1ccc(-n2cc(-c3ccccc3NCc3ccncc3)nn2)cc1`, the inhibition in assay [1], in assay [2], in assay [3], in assay [4], in [5] and in assay [7] was less than 30% each time. Also, the inhibition in [8], in assay [9], in assay [10], in assay [12], in [13] and in assay [15] was less than 30% each time. Further, the inhibition in assay [16], in assay [17], in [18], in [19], in assay [20] and in assay [21] was less than 30% each time. In addition, the values for the IC50 in [6], in [11] and in [14] were 270 nM, 130 nM and 390 nM, respectively.
In the case of `Clc1cccc(-n2cc(-c3ccccc3NCc3ccccn3)nn2)c1`, the inhibition in assay [1], in [2], in [3], in assay [4], in [5] and in [7] was less than 30% in each case. Also, the inhibition in assay [8], in [9], in assay [10], in assay [12], in assay [13] and in assay [15] was less than 30% throughout. Moreover, the inhibition in assay [16], in assay [17], in assay [18], in assay [19], in assay [20] and in assay [21] was less than 30% in each case. Further, the IC50 in [6], in assay [11] and in assay [14] was more than 10000 nM each time.
Regarding `Clc1ccc(-n2cc(-c3ccccc3NCc3ccncc3)nn2)cc1Cl`, the inhibition in assay [1], in assay [2], in assay [3], in assay [4], in assay [5] and in assay [7] was less than 30% in each case. Further, the inhibition in assay [8], in assay [9], in [10], in [12], in assay [13] and in assay [15] was less than 30% throughout. The inhibition in assay [16], in assay [17], in [18], in assay [19], in [20] and in assay [21] was less than 30% throughout. The values for the IC50 in assay [6], in [11] and in assay [14] were 1470 nM, 650 nM and 630 nM, respectively.
